Data set [1] can be described thus: Retention time of the compound in human liver microsomes at 20 uM by LC-MS/MS analysis. It is filed as ADME, microsome. The method, boiled down:
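Human liver microsomes (both genders; 1.0 mg/mL) in 100 mM PBS pH 7.4 with 3 mM MgCl2 and 10 mM NADPH, preincubated at 37 °C. Reaction started with compound at 20 μM final (from DMSO stock); propranolol 5 μM as control. Aliquots at 0 and 60 min quenched in ice-cold ACN. Analysed by LC/MS/MS on a C18 column, 5–75% B gradient over 30 min, ESI.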

Data set [2] in a line: Induction of microtubule depolymerization in rat A10 cells by indirect immunofluorescence method. The class given is cell-based. The method, boiled down:
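A-10 cells, which arrest in interphase, used to score loss of interphase microtubules. EC50 values calculated per an earlier method, minimum of three independent experiments.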

Data set [3] relates to MDA-MB-435 (human). Kind of data set: Antiproliferative activity against human MDA-MB-435 cells by SRB assay.
The test system of data set [4] is HeLa. Nature of the data set: Resistance index, ratio of IC50 for human HeLa cells expressing wild type beta3 tubulin to IC50 for human HeLa cells. It is filed as functional. The method, boiled down:
(§1)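 Antiproliferative IC50 by SRB assay (cellular protein) in each isogenic pair: SK-OV-3 parental versus Pgp-expressing, and parental HeLa versus wild-type βIII-tubulin-expressing HeLa. Rr is the IC50 ratio of the modified line to the parental line. At least three independent experiments, each in triplicate, mean ± SD.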

The species named for data set [5] is Bos taurus. Nature of the data set: Inhibition of [3H]colchicine binding to bovine brain tubulin at 5 uM measured after 10 mins by scintillation counting method relative to control. A digest of the protocol:
(§2)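 Reactions of 0.1 mL held 1.0 μM bovine brain tubulin, 5.0 μM [3H]colchicine, inhibitor at 1.0 or 5.0 μM, colchicine-binding stabilizing components and 5% DMSO, assembled on ice with tubulin added last. Incubated 10 min at 37 °C, stopped with ice water, filtered through DEAE-cellulose filters. Bound radiolabel counted by scintillation.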

The nature of data set [6]: Resistance index, ratio of IC50 for human SKOV3-MDR1-M6/6 cells to IC50 for human SKOV3 cells. The class given is functional. A digest of the protocol: as §1
The nature of data set [7]: Antiproliferative activity against human SKOV3-MDR1-M6/6 cells by SRB assay. The class given is functional. On the technique in general: In SRB staining, fixed cells bind dye roughly in proportion to their protein.
The species named for data set [8] is Bos taurus. Kind of data set: Inhibition of [3H]colchicine binding to bovine brain tubulin at 1 uM measured after 10 mins by scintillation counting method relative to control. The method, boiled down:
as §2

Data set [9] concerns HeLa. Kind of data set: Antiproliferative activity against human HeLa cells expressing wild type beta3 tubulin by SRB assay. The class given is functional, cell-based.
Data set [10] relates to SK-OV-3. Kind of data set: Antiproliferative activity against human SKOV3 cells by SRB assay. The class given is functional, cell-based.
Data set [11] has as its system HeLa. Nature of the data set: Antiproliferative activity against human HeLa cells by SRB assay. It is filed as functional, cell-based.
The nature of data set [12]: Inhibition of bovine brain tubulin polymerization assessed as reduction in tubulin assembly pretreated for 15 mins followed by GTP addition by spectrophotometric method. Details: species or system Bos taurus. The method, boiled down: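 Placed on ice, then 0.4 mM GTP (final) added. Turbidity read at 350 nm after a jump from 0 °C to 30 °C.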

By EC50 is commonly meant the concentration that produces a half-maximal response. Compound `Cc1nc2c(c(N(C)c3ccc(S(C)(=O)=O)cc3)n1)CCC2` displayed a Retention_time in data set [1] of 9.6 min. Besides, the EC50 in [2] is above 10000 nM.

For the compound `COc1ccc([C@H](C)N(C)c2nc(C)nc3c2CCC3)cc1`, in data set [2], the EC50 was above 10000 nM.

As usually defined, the IC50 is the concentration at which inhibition is half-maximal. As to `Cc1nc2c(c(N(C)c3ccc(N)cc3)n1)CCC2`, the EC50 in data set [2] is 5120 nM. Besides, the 50% inhibitory concentration (IC50) in data set [3] is 1220 nM.

As usually defined, the inhibition is the percentage by which the read-out fell short of the control. Higher therefore signals a response far below the control. `COc1ccc(N(C)c2nc(C)nc3c2CCC3)cc1C`: the “Ratio IC50” value stood at 0.9 in [4] and 2 in data set [6]. In addition, the inhibition in [5] turned out to be 83%; in [8], 59%. Besides, the half-inhibitory concentration (IC50) in [7] stood at 47.5 nM; in data set [9] it was 20.6 nM; in data set [10] it was 23.9 nM; in [11], 22.8 nM; in [3] it was 18.4 nM; in data set [12], 1100 nM. The same compound displayed an EC50 in data set [2] of 56 nM.

In [2], `COc1ccc([C@@H](C)N(C)c2nc(C)nc3c2CCC3)cc1` gave an EC50 above 10000 nM.

In [2], `COc1ccc(CN(C)c2nc(C)nc3c2CCC3)cc1` yielded an EC50 above 10000 nM. In [3], half-maximal inhibition (IC50) required 450 nM.

As for `COc1ccc(N(C)c2nc(C)nc3c2CCC3)cc1`, the results for the inhibition in data set [5] and in data set [8] were 92% and 70%, respectively. Besides, the IC50 in data set [7] stood at 16.4 nM; in [9], 9.6 nM; in [11], 12 nM; in [12], 1600 nM. Besides, in data set [2], the concentration giving a half-maximal response (EC50) worked out at 26 nM.

For the compound `Cc1nc2c(c(N(C)c3ccc(N(C)C)cc3)n1)CCC2`, the figures for the “Ratio IC50” value in data set [4] and in data set [6] were 0.9 and 1.7, respectively. In addition, the inhibition came out at 85% in [5] and 65% in data set [8]. In addition, the IC50 in [7] worked out at 22.6 nM; in data set [9], 9.8 nM; in data set [10] it was 13 nM; in data set [11] it was 11.3 nM; in data set [3], 8.2 nM; in [12] it was 1200 nM. Further, it took 40 nM to reach a half-maximal effect in data set [2] (EC50).

`Cc1nc2c(c(N(C)c3ccc(O)cc3)n1)CCC2`: the 50% effective concentration (EC50) in data set [2] is 5560 nM. This compound displayed a 50% inhibitory concentration (IC50) in data set [3] of 405 nM.

As for `CNc1ccc(N(C)c2nc(C)nc3c2CCC3)cc1`, the “Ratio IC50” value in data set [4] is given as 0.6; in [6] it was 1.4. The IC50 turned out to be 49.7 nM in data set [7], 36.3 nM in data set [10], 31 nM in data set [11] and 20 nM in data set [3]. This compound displayed an EC50 in data set [2] of 45 nM.

In the case of `Cc1nc2c(c(N(C)c3ccc([S+](C)[O-])cc3)n1)CCC2` (configuration not stated), the “Ratio IC50” value in data set [4] came out at 1.5; in data set [6] it was 1.6. Moreover, the inhibition in [5] came out at 93%; in data set [8], 79%. In data set [1], this compound displayed a Retention_time of 7.9 min. Moreover, the concentration for half-maximal inhibition (IC50) in data set [7] is 19.9 nM; in [9] it was 10 nM; in data set [10], 12.6 nM; in data set [11] it was 6.8 nM; in data set [3], 7.9 nM; in data set [12], 1100 nM. This compound showed a half-maximal effective concentration (EC50) in data set [2] of 31 nM.

`COc1ccc(/C=C\c2cc(OC)c(OC)c(OC)c2)cc1O` [COMBRETASTATIN A4]: the IC50 in data set [7] is 6.6 nM; in data set [3] it was 3.4 nM. The compound further gave an EC50 in data set [2] of 13 nM.

Regarding `Cc1nc2c(c(N(C)c3ccc4c(c3)CCO4)n1)CCC2`, the “Ratio IC50” value is on record as 0.9 in data set [4] and 1.6 in data set [6]. Besides, the inhibition in data set [5] worked out at 85%; in [8] it was 64%. Moreover, the 50% inhibitory concentration (IC50) was found to be 29.8 nM in [7]; 15.1 nM in data set [9]; 18.7 nM in [10]; 16 nM in data set [11]; 12.1 nM in [3]; 1200 nM in data set [12]. Further, the EC50 in [2] was 70 nM.

Source of the values: ChEMBL document CHEMBL4219224, “Structure based drug design and in vitro metabolism study: Discovery of N-(4-methylthiophenyl)-N,2-dimethyl-cyclopenta[d]pyrimidine as a potent microtubule targeting agent” (Bioorg Med Chem, 2018).
